From PMC10401071 (Cancer Discovery, 2023)
Read-outs that look alike come from different tables or passages of the source.

Experiments:
[1] = Pharmacokinetic analysis of blood samples after oral brigimadlin; format: in vivo, human; conditions: for AUC(0-inf) / Cmax: oral
Procedure, shortened: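 Oral test compound given to patients with advanced solid tumours, on day 1 of 21-day cycles or days 1 and 8 of 28-day cycles. Cycle 1 blood taken 5 min pre-dose, 1–8 h post-dose on day 1, then once on days 2, 3, 4, 5 and 8. Later cycles: pre-dose and 6 h, day 2, plus days 3 and 8 in cycle 2. Cmax and AUC by noncompartmental analysis.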

[2] = test system: growth differentiation factor 15 (GDF-15); format: in vivo, human; conditions: all dose-escalation cohorts, both arms
Procedure, shortened: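 Blood drawn for GDF-15, a circulating downstream p53 marker measured as a target-engagement surrogate. Dosing was oral, day 1 every 21 days or days 1 and 8 every 28 days. Cycle 1 sampling: 5 min pre-dose; 1, 2, 3, 4, 5, 6 and 8 h post-dose on day 1; once on days 2, 3, 4, 5 and 8. All dose-escalation cohorts, both arms.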

[3] = format: in vivo, human
Procedure, shortened: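 Adults with advanced solid tumours (ECOG 0–1; TP53 wild-type or unknown) received oral test compound on day 1 of 21-day cycles or days 1 and 8 of 28-day cycles, until progression or unacceptable toxicity. Antiemetic prophylaxis followed guidelines. AE incidence and severity were graded per NCI CTCAE v5.0 and summarised descriptively.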

Structure (SMILES): Cc1c(C(=O)O)ccc2c3n(nc12)[C@@H]1[C@H](C3)N(CC2CC2)[C@@]2(C(=O)Nc3cc(Cl)ccc32)[C@H]1c1cccc(Cl)c1F [brigimadlin]
- dose linearity of plasma exposure (Cmax and AUC0-inf) ([1]; after the first dose, both arms, dose range 5 to 80 mg): no significant deviation from linearity
- dose linearity of plasma exposure (Cmax and AUC0-inf) ([1]; dose range 10 to 60 mg): no significant deviation from linearity
- AUC(0-inf) ([1]; human, plasma, 60 mg): 121 µM·h
- Cmax ([1]; human, plasma, 60 mg): 2.48 µM
- AUC(0-inf) ([1]; human, plasma, 80 mg): 339 µM·h
- Cmax ([1]; human, plasma, 80 mg): 4.8 µM
- half-life ([1]; human, plasma, po, half-life, patients, as summarised in Discussion): 30 to 60 h
- growth differentiation factor 15 levels (target engagement) [2]: time- and dose-dependent increases
- Any AE ([3]; All patients (N = 54)): 54 (100.0) n (%)
- Any AE (any cause) leading to study drug discontinuation ([3]; All patients (N = 54)): 3 (5.6) n (%)
- Any AE (any cause) leading to study drug dose reduction ([3]; All patients (N = 54)): 19 (35.2) n (%)
- Any TRAE ([3]; All patients (N = 54)): 50 (92.6) n (%)
- Any grade ≥3 AE ([3]; All patients (N = 54)): 33 (61.1) n (%)
- Any grade ≥3 TRAE ([3]; All patients (N = 54)): 25 (46.3) n (%)
- Serious AEs (any cause) ([3]; All patients (N = 54)): 18 (33.3) n (%)
- TRAE Alopecia, All grades ([3]; All patients (N = 54)): 12 (22.2) n (%)
- TRAE Alopecia, Grade ≥3 ([3]; All patients (N = 54)): 0 n (%)
- TRAE Anemia, All grades ([3]; All patients (N = 54)): 16 (29.6) n (%)
- TRAE Anemia, Grade ≥3 ([3]; All patients (N = 54)): 5 (9.3) n (%)
- TRAE Decreased appetite, All grades ([3]; All patients (N = 54)): 17 (31.5) n (%)
- TRAE Decreased appetite, Grade ≥3 ([3]; All patients (N = 54)): 0 n (%)
- TRAE Decreased lymphocyte count, All grades ([3]; All patients (N = 54)): 7 (13.0) n (%)
- TRAE Decreased lymphocyte count, Grade ≥3 ([3]; All patients (N = 54)): 4 (7.4) n (%)
- TRAE Decreased weight, All grades ([3]; All patients (N = 54)): 4 (7.4) n (%)
- TRAE Decreased weight, Grade ≥3 ([3]; All patients (N = 54)): 0 n (%)
- TRAE Decreased white blood cell count, All grades ([3]; All patients (N = 54)): 13 (24.1) n (%)
- TRAE Decreased white blood cell count, Grade ≥3 ([3]; All patients (N = 54)): 7 (13.0) n (%)
- TRAE Diarrhea, All grades ([3]; All patients (N = 54)): 16 (29.6) n (%)
- TRAE Diarrhea, Grade ≥3 ([3]; All patients (N = 54)): 0 n (%)
- TRAE Dysgeusia, All grades ([3]; All patients (N = 54)): 10 (18.5) n (%)
- TRAE Dysgeusia, Grade ≥3 ([3]; All patients (N = 54)): 0 n (%)
- TRAE Fatigue, All grades ([3]; All patients (N = 54)): 25 (46.3) n (%)
- TRAE Fatigue, Grade ≥3 ([3]; All patients (N = 54)): 1 (1.9) n (%)
- TRAE Gastroesophageal reflux disease, All grades ([3]; All patients (N = 54)): 5 (9.3) n (%)
- TRAE Gastroesophageal reflux disease, Grade ≥3 ([3]; All patients (N = 54)): 0 n (%)
- TRAE Increased alanine aminotransferase, All grades ([3]; All patients (N = 54)): 3 (5.6) n (%)
- TRAE Increased alanine aminotransferase, Grade ≥3 ([3]; All patients (N = 54)): 0 n (%)
- TRAE Increased aspartate aminotransferase, All grades ([3]; All patients (N = 54)): 5 (9.3) n (%)
- TRAE Increased aspartate aminotransferase, Grade ≥3 ([3]; All patients (N = 54)): 0 n (%)
- TRAE Nausea, All grades ([3]; All patients (N = 54)): 40 (74.1) n (%)
- TRAE Nausea, Grade ≥3 ([3]; All patients (N = 54)): 4 (7.4) n (%)
- TRAE Neutropenia, All grades ([3]; All patients (N = 54)): 16 (29.6) n (%)
- TRAE Neutropenia, Grade ≥3 ([3]; All patients (N = 54)): 13 (24.1) n (%)
- TRAE Thrombocytopenia, All grades ([3]; All patients (N = 54)): 24 (44.4) n (%)
- TRAE Thrombocytopenia, Grade ≥3 ([3]; All patients (N = 54)): 14 (25.9) n (%)
- TRAE Vomiting, All grades ([3]; All patients (N = 54)): 28 (51.9) n (%)
- TRAE Vomiting, Grade ≥3 ([3]; All patients (N = 54)): 1 (1.9) n (%)
- patients with neutropenia leading to dose reduction ([3]; D1D8q4w): four
- patients with thrombocytopenia leading to dose reduction ([3]; D1D8q4w): four
- serious AE thrombocytopenia ([3]; D1D8q4w): three
- Any AE ([3]; D1D8q4w (n = 25)): 25 (100.0) n (%)
- Any AE (any cause) leading to study drug discontinuation ([3]; D1D8q4w (n = 25)): 1 (4.0) n (%)
- Any AE (any cause) leading to study drug dose reduction ([3]; D1D8q4w (n = 25)): 8 (32.0) n (%)
- Any TRAE ([3]; D1D8q4w (n = 25)): 23 (92.0) n (%)
- Any grade ≥3 AE ([3]; D1D8q4w (n = 25)): 12 (48.0) n (%)
- Any grade ≥3 TRAE ([3]; D1D8q4w (n = 25)): 8 (32.0) n (%)
- Serious AEs (any cause) ([3]; D1D8q4w (n = 25)): 9 (36.0) n (%)
- TRAE Alopecia, All grades ([3]; D1D8q4w (n = 25)): 6 (24.0) n (%)
- TRAE Alopecia, Grade ≥3 ([3]; D1D8q4w (n = 25)): 0 n (%)
- TRAE Anemia, All grades ([3]; D1D8q4w (n = 25)): 4 (16.0) n (%)
- TRAE Anemia, Grade ≥3 ([3]; D1D8q4w (n = 25)): 2 (8.0) n (%)
- TRAE Decreased appetite, All grades ([3]; D1D8q4w (n = 25)): 7 (28.0) n (%)
- TRAE Decreased appetite, Grade ≥3 ([3]; D1D8q4w (n = 25)): 0 n (%)
- TRAE Decreased lymphocyte count, All grades ([3]; D1D8q4w (n = 25)): 2 (8.0) n (%)
- TRAE Decreased lymphocyte count, Grade ≥3 ([3]; D1D8q4w (n = 25)): 1 (4.0) n (%)
- TRAE Decreased weight, Grade ≥3 ([3]; D1D8q4w (n = 25)): 0 n (%)
- TRAE Decreased white blood cell count, All grades ([3]; D1D8q4w (n = 25)): 4 (16.0) n (%)
- TRAE Decreased white blood cell count, Grade ≥3 ([3]; D1D8q4w (n = 25)): 2 (8.0) n (%)
- TRAE Diarrhea, All grades ([3]; D1D8q4w (n = 25)): 8 (32.0) n (%)
- TRAE Diarrhea, Grade ≥3 ([3]; D1D8q4w (n = 25)): 0 n (%)
- TRAE Dysgeusia, All grades ([3]; D1D8q4w (n = 25)): 5 (20.0) n (%)
